Source: PubChem BioAssay (Broad Institute)
SKKanGAS inh: S. pyogenes SKKanGAS growth inhibitors in kanamycin, primary screen, streptokinase expression inhibitor project, SKKanGAS strain, BacTiter-Glo luminescence; 6 h; actives 1.3% (n = 300,000); AID 1662, 2009; inhibition, % at 7.5 µM;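 active = mean replicate score, as percent of positive control median, at least 50; inconclusive = mean below 50 but one replicate at or above 50; inactive = mean and every replicate below 50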;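 also: strain carries kanamycin resistance gene driven by streptokinase promoter and grows in 40 µg/ml kanamycin; loss of luminescence reflects streptokinase promoter inhibition or plain growth inhibition; 0% = median of DMSO wells and 100% = positive control at its reference dose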
HIF act: HIF pathway transcriptional activators, primary screen, cell-based, U2OS HRE-luciferase, luminescence | U2OS HRE-luciferase reporter; normalized: DMSO 0%, desferrioxamine 100% | activation, % at 7.5 µM (by protocol) | AID 1910, 2009 | actives 0.32% (n = 300,000);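 active = mean activation of at least 10% of the iron chelator positive control signal, with at least half of replicates also reaching 10%; inconclusive = mean and replicate majority disagree about reaching 10%; inactive = mean and most replicates under 10%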
Beta apoptosis: inhibitors of cytokine-induced beta cell apoptosis, primary screen, luminescence | protection from apoptosis, % (concentration not given with the values) | actives 0.8% (n = 300,000) | INS-1E cytokine-induced death, ATP luminescence, 48 h; percent of positive-control rescue, neutral wells zero;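 active = Every replicate reaches about 75%, or at least half do and their mean reaches it too, limit read from the data; inconclusive = At least half of replicates reach the limit but their mean does not; inactive = Under half of replicates reach the limit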;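 also: 0% = cytokine-treated negative control wells and 100% = positive control rescue; higher means more ATP so stronger rescue from cytokine killing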
PfHsp90 yeast 2: growth inhibition of PfHsp90-expressing yeast, primary screen, antimalarial PfHsp90 inhibitor project, S. cerevisiae, BacTiter-Glo luminescence, single point, set 2; BacTiter-Glo ATP, 48 h; yeast lacking PDR1 and PDR3 efflux regulators; inhibition, % at 9.4 µM; actives 0.32% (n = 310,000); AID 504621, 2011;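 active = every replicate shows inhibition above about 80%, whatever the replicate mean, limit read from the data; inconclusive = mean inhibition reaches the set limit but some replicate falls short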;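 also: 0% = DMSO neutral controls and 100% = 20 µM radicicol positive controls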
T cruzi repl: inhibitors of intracellular T. cruzi growth, primary screen, luminescence, NIH3T3 host cells; T. cruzi beta-gal in NIH3T3, 90 h; inhibition, % (test concentration not listed); actives 1.4% (n = 300,000);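 active = mean inhibition across valid replicates above about 55%, limit read from the data; inconclusive = mean below that limit but half or more replicates reach it; inactive = mean below it, under half of replicates reach it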;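 also: signal also drops with host cell toxicity which is not excluded here; 0% = plate median of DMSO wells and 100% = zero luminescence signal; higher percent means less beta-gal luminescence so fewer parasites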
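System: NIH/3T3 fibroblasts plus reporter T. cruzi. Medium: DMEM plus 2% FBS. Probe or stimulus: 5000 reporter trypomastigotes per well. Compound: single 50 nL compound addition per well in DMSO. Incubation: co-culture of at least 90 h after 3 h attachment. Detection: GalScreen β-gal luminescence, detergent lysis, 60 min. Evaluation: parasite load inhibition, %.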
CSC inhib: cancer stem cell viability inhibitors, primary screen, luminescence | cancer stem cell-like cells viability | AID 2717, 2010 | actives 1.1% (n = 300,000) | inhibition, % at 7.5 µM; in the data active = inhibition above about 75%; inconclusive = no clear call, values can overlap the other calls; tested in HMLE shEcad cells
The depositor's hits bear a star; ? = inconclusive; · = not tested or not shown. A selection: hits, their analogues and other compounds. The true share with any hit is near 3.6%.

SMILES	SKKanGAS inh	HIF act	Beta apoptosis	PfHsp90 yeast 2	T cruzi repl	CSC inhib
C#CCn1cc[n+](CC(=O)N(C)C)c1	-2.1	-0.6	2.8	5.9	-4.7	-2.6
O=C(c1ccc([N+](=O)[O-])cc1[N+](=O)[O-])N1CCCC1	2.3	-0.4	-10.1	7.7	25.5	-3.7
C/C(CCN1CCc2nc(-c3ccccc3)c(-c3ccccc3)cc2C1)=N\O[C@@H](C)c1cc(-c2c(C)cc(C)cc2C)no1	7.6	0.0	35.5	-6.9	27.5	78.3*
COc1ccc(O)c(-c2cc(-c3cccc(Br)c3)n[nH]2)c1	56.4*	2.4	22.8	94.4*	-4.1	-18.4
Oc1cccc(C(O)CNCc2ccc(OCc3ccc(Cl)cc3Cl)cc2)c1 (centres undefined)	5.4	-0.1	5.2	-12.1	-1.2	78.1*
O=C(NC(=S)Nc1ccccc1OC(F)F)c1ccc2c(c1)OCO2	·	·	5.7	1.4	·	-6.8
COc1ccccc1Cn1c(/C=C/c2ccccc2)nc2ccccc21	15.2	1.6	15.2	-5.0	31.3	5.4
CN(C)CCn1c2c(c(SCC(=O)NCc3ccccc3)nc1=O)CCCC2	0.3	-0.7	-8.3	9.0	5.3	-9.5
O=S(=O)(Nc1cc(Sc2cccc3cccnc23)c(O)c2ccccc12)c1ccc(F)cc1	87.4*	0.3	101.9*	·	53.1	119.5*
CN1CCc2c(sc3c2c(=O)n(-c2ccccc2)c2nnc(SCc4ccc(Cl)cc4)n32)C1	17.2	0.1	1.5	-4.4	61.0*	-55.2
COc1cccc(N/N=C/c2cccc(Br)c2O)c1	62.7*	0.6	19.2	-7.3	64.8*	44.3
CCOc1ccc2ncc(S(=O)(=O)c3ccccc3)c(N3CCN(c4ccccc4)CC3)c2c1	21.9	-0.3	1.5	36.5	34.8	0.0
Cc1cccc(C(=O)N/N=C/c2ccc(OC3CSC3)cc2)c1	-2.0	1.1	4.0	4.3	3.7	76.2*
O=C(CN(c1ccc(Br)cc1)S(=O)(=O)c1ccc(Cl)c([N+](=O)[O-])c1)NCCc1ccccc1	6.0	-0.7	3.3	-10.3	75.0*	22.8
COC(=O)c1c(C)[nH]c(C(=O)OCC(=O)N(CC(C)C)c2c(N)n(Cc3ccccc3)c(=O)[nH]c2=O)c1C	67.3*	0.0	1.3	-4.1	1.0	-5.6
Fc1ccc(-c2cc(C(F)(F)F)nc(N3CCCCC3)n2)cc1	65.5*	-0.5	0.8	·	4.7	20.8
Cc1cc(C)c(O)c(-c2cc(C(=O)Nc3cccnc3)[nH]n2)c1	-10.9	1.9	-3.6	-18.1	-12.7	47.3
O=[N+]([O-])c1ccc(OCCCCN2CCc3ccccc3C2)cc1	-0.4	-2.1	-4.7	3.1	42.1	38.4
CCN(CC)S(=O)(=O)c1cccc(NC(=O)CNc2cccc(S(=O)(=O)N3CCCC3)c2)c1	-2.0	1.5	112.0*	-9.3	7.2	13.0
Cc1cc(C(=O)NNC(=S)Nc2ccccc2)nn1C	0.1	1.9	3.2	8.1	-12.9	-9.4
C[C@H]1NC(=O)[C@@]2(C)[C@H](c3ccccc3)[C@H]3COc4ccccc4[C@@H]3N2C1=O	·	·	1.7	12.3	·	-12.2
Brc1cc2c(cc1Br)OCCOCCOCCOCCO2	-7.7	0.3	-2.9	28.1	2.7	-7.0
CCOc1ccc(OCC)c(NC(=O)CN2CCN(CC(=O)NC(C)C)CC2)c1	1.7	-4.6	14.4	-8.6	2.7	-13.6
Cc1ccc(C(=O)Oc2ccccc2N2CCOCC2)cc1	7.8	-1.1	-2.1	-10.1	2.8	-3.7
O=C(N/N=C/c1ccccc1C(=O)O)c1ccc(COc2cccc3cccnc23)cc1	-1.2	1.2	-3.6	0.0	-1.9	-15.1
SMILES	SKKanGAS inh	HIF act	Beta apoptosis	PfHsp90 yeast 2	T cruzi repl	CSC inhib
CC(C)(C)C(=O)Nc1ccc(C(=O)N/N=C/c2ccccc2OC(=O)c2ccccc2)cc1	10.7	-0.4	86.7*	-2.3	-2.5	-11.2
CC(C)CC1C(=O)N(Cc2cn(CC3CCCCC3)nn2)CCS(=O)(=O)N1Cc1ccc(-c2cccc(C#N)c2)cc1 (centres undefined)	·	·	·	5.4	·	·
COc1ccc(/C=N/OCC(=O)N2CC3(C)CC2CC(C)(C)C3)cc1 (centres undefined)	-1.0	·	-5.6	-28.0	5.0	109.7*
CCOC(=O)c1c(NC(=O)COC(=O)c2ccc(C)s2)sc2c1CC(C)(C)NC2(C)C	63.4*	0.6	-10.4	18.5	9.1	3.9
O=C(CN1CCOCC1)N/N=C/c1c(O)ccc2ccccc12	17.6	5.9	83.9*	-12.8	8.3	14.6
Oc1cccc(C(O)CNCc2ccc(-c3ccccc3)cc2)c1 (centres undefined)	-3.6	0.4	0.2	21.2	28.1	45.4
CCn1c(CNc2cccc(Cl)c2)nnc1SCc1ccccc1	-8.4	·	-1.0	12.6	6.5	-8.3
Oc1ccc(Br)cc1/C=N/Nc1nc(N2CCCCC2)nc(N2CCOCC2)n1	?	-0.3	6.5	·	74.0*	1.7
CCNC(=S)N/N=C1\C(=O)c2cccc3cccc1c23	38.8	-27.4	10.4	-21.8	23.1	-4.9
O=C(COC(=O)[C@H](Cc1ccccc1)NC(=O)c1ccco1)Nc1ccccc1OC(F)F	·	·	-7.1	·	·	-1.4
COc1ccc(OCCNC2CCCC2)cc1	-13.3	0.2	-4.1	-0.8	11.0	-14.0
CCOC(=O)c1ccc(OCCOc2ccccc2C)cc1	9.1	0.8	2.9	-37.1	-5.5	8.1
Cc1cccc2[nH]c3c(N4CC=C(c5ccc(F)cc5)CC4)ncnc3c12	82.1*	0.4	3.3	·	33.7	77.9*
CC1(C)CC2CC(C)(CN2C(=O)c2ccc([N+](=O)[O-])cc2[N+](=O)[O-])C1 (centres undefined)	-15.5	-0.2	-3.0	-29.6	97.4*	-6.3
CN(C)CCOc1ccc(C(C)(C)c2ccccc2)cc1	0.8	0.2	-2.0	-54.4	30.0	146.2*
Cc1ccccc1CN(C)CC(=O)Nc1ccccc1Oc1ccccc1	3.3	-0.9	-3.9	1.6	36.9	·
Cc1cc(C)c(S(C)(=O)=O)c(Sc2ccc(Cl)cc2)n1	1.0	0.5	2.2	-23.7	0.3	-1.7
O=C(c1cc(-c2ccco2)on1)N1CCN(c2ccccc2)CC1	-4.8	-0.1	-4.8	-8.8	-11.5	84.4*
COc1cc(OC)cc(-c2nnc(SCC(=O)N(Cc3ccccc3)C(C)(C)C)o2)c1	30.2	-0.3	20.1	-8.4	37.4	113.1*
COc1cc2c(cc1OC)[C@@H]1Cc3ccc(OC)c(OC)c3CN1CC2	-4.1	-0.5	-15.0	-1.0	56.3*	-11.1
CC/C(=C/c1ccccc1)c1cccc2[nH]c3c(OC)cccc3c12	99.0*	-0.1	45.1	-0.6	17.0	131.0*
